Screening data deposited in PubChem BioAssay by The Scripps Research Institute Molecular Screening Center.
CHO parental Ca = ATP-evoked calcium signal inhibitors, parental CHO, primary screen, counter-screen for OX1R antagonist project, cell-based, fluorescence, Fluo-8 calcium dye; parental CHO-K1, ATP-induced calcium, Fluo-8 fluorescence; 330,000 compounds, 0.63% hits; inhibition, % at 5.6 µM; AID 463079, 2010;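 active means inhibition above that plate's mean sample inhibition plus 3 SD, cut at about 26% in these data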;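 further: 0% = ATP-challenged DMSO wells and 100% = DMSO wells without ATP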
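Material – parental CHO cells · Reagent – ATP stimulus · Compound – single nominal dose of 5.6 µM per compound · Detection – Fluo-8 fluorescence · Read-out basis – percent inhibition of calcium signal · Controls – ATP-challenged DMSO wells low, unchallenged DMSO wells high · Repeats – no replicates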
OX1R antag-1 = OX1R (HCRTR1) antagonists, primary screen, fluorescence, CHO/OX1R cells, Fluo-8 calcium, orexin A; AID 434989, 2010; Orexin/Hypocretin receptor type 1 (Homo sapiens), O43613; inhibition, % at 5 µM; 330,000 compounds, 0.43% hits; Fluo-8 calcium fluorescence;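 active means inhibition above its plate's threshold, mean inhibition of all tested compounds on the plate plus 3 SD, cut at about 37% in these data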;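 further: 0% = orexin A challenge wells and 100% = SB-334867-A antagonist wells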
OXTR ag = human OXTR agonists, primary screen, fluorescence, CHO-OTR cells, Fluo-8 calcium; activation, % at 3 µM; AID 2435, 2010; 320,000 compounds, 0.32% hits; Fluo-8 calcium fluorescence; normalized: DMSO 0%, oxytocin 100%;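 active means activation above the mean of all tested compounds plus 3 SD, cutoff set per screening run, cut at about 20% in these data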;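 further: peak over basal fluorescence ratio from a 100 s FLIPR kinetic read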
Target sequence (P30559 whole entry, looked up): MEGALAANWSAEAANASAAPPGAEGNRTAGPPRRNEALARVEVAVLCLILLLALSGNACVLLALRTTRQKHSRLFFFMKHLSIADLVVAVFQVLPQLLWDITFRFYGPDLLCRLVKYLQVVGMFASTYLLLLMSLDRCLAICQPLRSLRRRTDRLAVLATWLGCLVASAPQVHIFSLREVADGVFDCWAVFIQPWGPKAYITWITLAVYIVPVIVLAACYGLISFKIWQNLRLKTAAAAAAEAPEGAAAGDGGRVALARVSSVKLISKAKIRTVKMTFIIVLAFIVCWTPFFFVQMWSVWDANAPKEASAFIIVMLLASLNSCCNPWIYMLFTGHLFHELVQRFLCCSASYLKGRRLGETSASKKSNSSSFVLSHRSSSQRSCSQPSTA
V1R ag counter = agonists of human V1a receptor, primary screen, counter-screen for OXTR agonist project, fluorescence, CHO-V1R cells | Vasopressin V1a receptor (Homo sapiens), P37288 | Fluo-8 calcium fluorescence, agonist mode; 0% DMSO, 100% 3 nM vasopressin | activation, % at 3 µM | 320,000 compounds, 0.25% hits | AID 2797, 2010;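 active means activation above the mean activation of all tested compounds plus 3 SD, per screening run, cut at about 20% in these data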;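 further: signal is peak over basal fluorescence ratio across a 100 second FLIPR read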
OX1R antag-2 = antagonists of human orexin 1 receptor (OX1R); OX1R-expressing cells, FRET antagonist read-out; 330,000 compounds, 1.8% hits; inhibition, % at 6.6 µM; Orexin/Hypocretin receptor type 1 (Homo sapiens), O43613; in the data active means inhibition mostly above about 38%, no sharp cut-off; inactive means mostly below about 40%;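 further: 0% = agonist challenge alone and 100% = reference antagonist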
OXTR potentiate = human OXTR potentiators, primary screen, fluorescence, CHO-OTR cells, Fluo-8 calcium; Oxytocin receptor (Homo sapiens), P30559; Fluo-8 calcium fluorescence, potentiator mode; 0% = oxytocin EC15, 100% = EC100; activation, % at 3 µM; 320,000 compounds, 0.061% hits; AID 2445, 2010;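 active means activation above that plate's cutoff, the mean activation of tested compounds plus 3 SD, cut at about 6.6% in these data, passing the limit was not always enough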;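 further: 100% uses oxytocin at 75 nM as the full agonist control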
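Assay system: CHO cell line stably expressing human OTR | Also added: Oxytocin at about EC15, sub-maximal agonist stimulus | Times: Compound 6 min at room temperature before oxytocin, 100 s read | Measured by: Fluo-8 intracellular calcium fluorescence, ex 470-495, em 515-575 nm | Controls: EC15 oxytocin alone as 0%, 75 nM oxytocin as 100%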
OX1R HTRF conf = OX1R (HCRTR1) antagonists, confirmation, cell-based, HTRF | AID 492964, 2010 | OX1R-expressing cells, HTRF antagonist assay | shares compounds with OX1R antag-2 | 1,800 compounds, 49% hits | inhibition, % at 6.6 µM; in the data active means inhibition above about 55%;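 further: CHO cells expressing OX1R stimulated with orexin A at about EC80; 0% = agonist challenge alone and 100% = reference antagonist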
CHO-K1 HTRF = signal inhibition in parental CHO-K1 cells, counter-screen for OX1R antagonist project, cell-based, HTRF. inhibition, % at 6.6 µM. 1,800 compounds, 48% hits. shares compounds with OX1R antag-2. HTRF counterscreen; in the data active means inhibition above about 17%;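 further: 0% = agonist challenge with vehicle and 100% = vehicle alone without agonist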
An asterisk follows results filed as active; · = not tested or not shown; ! = a repeat was not active. Most compounds without a hit are left out; they make up all but 2.7% or so of the library.

SMILES	CHO parental Ca	OX1R antag-1	OXTR ag	V1R ag counter	OX1R antag-2	OXTR potentiate	OX1R HTRF conf	CHO-K1 HTRF
O=C1c2ccccc2C(=O)N1Cc1ccc2c(c1)OCO2	-19	-2	0	0	14	-6	·	·
NC(=O)CSc1ncc(-c2ccc([N+](=O)[O-])cc2)[nH]1	-2	-9	-1	0	80*	-1	40	33*
O=c1[nH]c(CSc2ncnc3sc(-c4ccccc4)cc23)nc2ccccc12	1	-6	0	0	0	-6	·	·
COc1ccc(CCN2C(=O)CSC2c2ccc(F)cc2)cc1 (stereo unspecified)	-13	-24	-2	8	15	-20	·	·
O=C(CSc1n[nH]c(-c2ccccc2)n1)NC(=O)NCc1ccco1	-10	-13	0	-1	82*	-10	47	4
Cc1cc(C)c[n+](-c2nc3ccccc3nc2C(=C=[N-])C#N)c1	0	3	1	1	84*!	-5	32	33*
CCOC(=O)c1c(CSC(=N)N)n(C)c2cc(Br)c(OC(C)=O)cc12	-20	-17	-1	0	13	-9	·	·
CCCCC(CC(O)COCCC)c1n[nH]c(=S)n1-c1ccccc1 (stereo unspecified)	-5	-15	-1	0	39	-2	·	·
C=CCNc1nnc(Sc2ncccc2[N+](=O)[O-])s1	-9	-27	1	2	91*	-10	28	33*
CC(=O)N1CCc2cc(N=NC3=C(O)CCCC3=O)ccc21	-3	-7	0	1	152*	-2	74*	82*
CC(C)c1c(C(=O)N/N=C/c2ccsc2)nnn1-c1nonc1N	-3	-23	14	10	0	-11	·	·
CCOc1ccccc1N1CCN(Cc2c(C)n(C)n(-c3ccccc3)c2=O)CC1	-19	-32	0	0	10	0	·	·
Cn1c(=O)n(C)c2cc(/C=C3/SC(=O)N(CC(=O)N4CCOCC4)C3=O)ccc21	-4	-6	0	-1	83*	0	53	54*
OCCCCCN=c1cc(-c2ccccc2)oc2ccc(Cl)cc12	-23	-27	0	-1	82*	-23	54	54*
O=S(=O)(c1cc(F)ccc1F)N1CCN(c2ccccn2)CC1	3	-2	-2	-1	14	-15	·	·
CCc1nnc(N/N=C/c2ccccc2Cl)n1N	4	-6	0	-1	96*	1	19	13
OCc1nc2c(ccc3ccccc32)[nH]1	0	12	0	0	8	-3	·	·
COc1ccc(Cl)cc1NC(=O)C(C)OC(=O)Cn1cc(C(F)(F)F)ccc1=O (stereo unspecified)	-19	-20	0	0	1	-1	·	·
N#CC(C#N)=c1ccc2c(c1)NC1(CCCCC1)N=2	-8	-4	3	1	191*	-16	52	58*
COC(=O)c1ccc(CN2CCc3ccccc32)cc1	-4	-19	-2	-1	5	-5	·	·
CCOn1c(=O)c(-c2ccc(OC)cc2)[n+]([O-])c2ccccc21	-19	-15	-1	0	121*	-5	35	38*
Cc1nn(CC(=O)NCCc2ccc(Cl)cc2)c(=O)c2cccn12	-11	-26	0	0	6	-2	·	·
COC(=O)Nc1ccc(S(=O)(=O)N2CCCC(C(=O)NCC3CCCO3)C2)cc1 (stereo unspecified)	5	-12	1	0	0	-5	·	·
COc1cc(OC)cc(C(=O)Nc2ccc([N+](=O)[O-])cn2)c1	-15	-13	-2	-1	13	0	·	·
Cc1noc(C)c1CS(=O)(=O)c1ccc([N+](=O)[O-])cc1	10	-7	1	1	107*	-2	58*	58*
SMILES	CHO parental Ca	OX1R antag-1	OXTR ag	V1R ag counter	OX1R antag-2	OXTR potentiate	OX1R HTRF conf	CHO-K1 HTRF
Cc1cc(-n2c(=O)c(C#N)cc3c(=O)n4ccccc4nc32)no1	-8	-17	-1	0	128*	-9	46	75*
COc1ccc(-n2c(C)cc(/C=C3\SC(=S)N(Cc4ccco4)C3=O)c2C)cc1	6	4	3	2	19	-1	·	·
Fc1ccc(C2CCNCC2COc2ccc3c(c2)OCO3)cc1 (stereo unspecified)	2	4	12	3	-5	-8	·	·
COc1ccc([N+](=O)[O-])cc1/C=N/NC(=O)Cc1ccccc1	4	-13	0	3	21	-10	·	·
C/C(=N/NC(=O)CN1CCN(Cc2ccccc2)CC1)c1ccc([N+](=O)[O-])cc1	-10	-13	1	1	77*	0	39	29*
N#CC1=C(N)Oc2c(oc(CO)cc2=O)C1c1ccsc1 (stereo unspecified)	14	8	0	0	92*	-9	23	18*
NCCCC[C@@H]1NC(=O)c2cc([N+](=O)[O-])cc(I)c2SC[C@@H](C(=O)NCC(N)=O)NC(=O)CNC1=O	-1	-15	0	1	87*	-8	31	56*
CCn1c(SCc2nc(-c3cccs3)no2)nnc1-c1c[nH]c2ccccc12	-25	10	4	9	81*	-26	43	3
COc1cccc(/C=N/NC(=O)c2c(-c3ccccc3)noc2C)c1O	-13	4	1	2	98*	-15	34	10
COc1ccc(C(=O)OCC(O)COC(=O)c2ccc(OC)cc2)cc1	-7	-11	0	0	15	-12	·	·
CCOC(=O)c1nnn(-c2ccc([N+](=O)[O-])cc2)c1C	2	-7	0	0	111*	-1	42	54*
CNS(=O)(=O)c1cc(C(=O)O)ccc1OC	2	7	-1	0	20	-25	·	·
CCC(=O)N1CCC2(CC1)Oc1ccc(F)cc1C(=O)C21CC(c2cccnc2)=NO1 (stereo unspecified)	-17	-26	1	1	78*	-5	6	-27
